# In all, about 130,000 compounds went through this assay and about 900 (0.69%) were called active.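 How the source made its calls: active means inhibition above a set limit, placed 3 SD over the median of all compounds (cut at about 26% in these data); inactive means the rest.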 The entries come from a sample that favours actives as a whole.
# Assay: compounds extending yeast replicative lifespan, primary screen, S. cerevisiae, OD615 (AID 775);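 further: 0% = nicotinamide-treated wells and 100% = cells grown without nicotinamide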
# Details: S. cerevisiae growth with nicotinamide, at 10 µM, stronger effect = higher value, deaD strain in restrictive glucose medium
# Method in brief: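 System: Modified budding yeast, DeaD strain | Buffer or medium: Restrictive glucose medium | Also added: 1.5 mM nicotinamide | Doses: 10 µM single point, 0.25% DMSO | Schedule: 48 h compound exposure at 30 °C, humidified | Detection: Absorbance at 615 nm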
row,SMILES,inhibition of the nicotinamide effect
1,CCS(=O)(=O)Nc1cccc(-c2cc(-c3ccccc3)c3cc(C)ccc3n2)c1,1.36% (inactive)
2,Cn1cc([N+](=O)[O-])c(C(=O)Nc2cnn(Cc3ccc(F)cc3)c2)n1,10.4% (inactive)
3,Cn1cccc1/C=C1\SC(=S)N(NC(=O)c2ccc(Cl)cc2)C1=O,3.79% (inactive)
4,Cc1cc(C)c(NC(=O)c2oc3ccccc3c2COc2ccccc2)c(C)c1,0.31% (inactive)
5,O=C(NCc1ccccc1Cl)C1CCC(CNc2c(N3CCCCC3)c(=O)c2=O)CC1 (stereo not drawn),3.91% (inactive)
6,CCOc1ncccc1C(=O)N(C)CC(=O)Nc1ccc(F)cc1,0.31% (inactive)
7,CCC1=NN(C(=O)Cc2ccc([N+](=O)[O-])cc2)C(O)(c2ccc(Br)cc2)C1 (stereo not drawn),3.83% (inactive)
8,Oc1c(CN2CCN(c3ccc(F)cc3)CC2)cc(Cl)c2cccnc12,-13.6% (inactive)
9,CCCc1nc2c(c(=O)c3ccccc3n2C)c(=O)n1C1CCCCCC1,47.5% (active)
10,O=C1Nc2cc(Cl)c(Cl)cc2N(O)N1c1cc(Cl)cc(Cl)c1,110% (active)
11,Cc1cccc(N2Cc3ccccc3C2=NC(=O)c2ccc(Cl)nc2)c1,34.6% (active)
12,Cc1nnc(C)n1/N=C/c1ccc(C(C)C)cc1,1.31% (inactive)
13,CC(=O)c1cc(C#N)c(SCC(=O)C(C)(C)C)nc1C,-19% (inactive)
14,O=C(COC(=O)CCCNC(=O)c1ccc(Cl)cc1)Nc1cc(Cl)ccc1Cl,5.47% (inactive)
15,Cc1cc(Cl)ccc1NC(=S)NCCCN1CCCC1=O,3.7% (inactive)
16,Cc1ccc2sc(NNC(=O)c3ccc4c(c3)OCCO4)nc2c1C,0% (inactive)
17,COC(=O)c1ccc(NC(=O)Nc2ccc(C)cc2)cc1,-13.6% (inactive)
18,CC(C)(C)c1ccc(/C=C/C(=O)Nc2ncccn2)cc1,-2% (inactive)
19,Oc1ccc(Br)cc1C=Nc1ccc2[nH]ncc2c1,40.4% (active)
20,Cc1ccc(S(=O)(=O)Nc2ccccc2CNc2c(C)n(C)n(-c3ccccc3)c2=O)cc1,43% (active)
21,CC(C)(C)OC(=O)N/N=C/c1ccc(C(=O)O)cc1,-2.34% (inactive)
22,CCCn1c(=O)c2c(C(F)(F)F)cc(-c3cccs3)nc2n(CCC)c1=O,3.84% (inactive)
23,CCOC(=O)C(C)Sc1nc2ccccc2c(=O)n1CC1CCCCC1 (stereo not drawn),8.34% (inactive)
24,COC(=O)C1=NNC2(c3ccc(C)cc3)C(=O)N(c3cccc(C)c3C)C(=O)C12 (stereo not drawn),14.3% (inactive)

row,SMILES,inhibition of the nicotinamide effect
1,S=C(NCCc1ccccc1)NCC1CCCO1 (stereo not drawn),1.76% (inactive)
2,O=C(C(Cl)Cl)N1CCN(c2ccccn2)CC1,1.15% (inactive)
3,O=C(/C=C/c1ccc([N+](=O)[O-])cc1)NCCSCc1ccco1,-1.15% (inactive)
4,Cc1cccc(N2C(=O)SC(SC(=Nc3ccccc3)Nc3ccccc3)C2=O)c1 (stereo not drawn),7.31% (inactive)
5,COc1ccc(NS(=O)(=O)c2ccc(NC(=S)NC(=O)/C=C/c3ccc(C)cc3)cc2)nn1,-1.4% (inactive)
6,Cn1c2ccccc2c(=O)c2c(=O)n(Cc3ccco3)c(COc3ccccc3)nc21,17.5% (inactive)
7,COc1ccccc1C1CC(=O)n2c(nc(-c3ccccc3)c2-c2ccccc2)S1 (stereo not drawn),0.78% (inactive)
8,O=C(OCc1ccc(Br)cc1)c1cccc(-c2nnc(-c3ccccc3)o2)c1,10.4% (inactive)
9,COc1ccccc1NC(=O)CCCc1c[nH]c2ccccc12,-7.92% (inactive)
10,COc1cc(OC)c(-n2cc(-c3ccc(Cl)cc3)[nH]c2=O)cc1Cl,-0.64% (inactive)
11,CC(C)Cc1nn2c(=O)cc(O)nc2s1,47.1% (active)
12,CCOC(=O)NN1C(=O)c2ccccc2NC1c1cccc(O)c1 (stereo not drawn),-1.57% (inactive)
13,COc1cccc(NC(=O)CC(c2ccc(OC(C)C)cc2)c2ccccc2OC)c1 (stereo not drawn),9.84% (inactive)
14,O=C(/C=C/c1cccc([N+](=O)[O-])c1)NCCSCc1ccco1,-4.01% (inactive)
15,CCOC(=O)C1CCN(C(=O)/C=C/c2cc(OC)c(OC)c(OC)c2)CC1,-0.86% (inactive)
16,Cc1cccc(N=C2NN=C(c3c[nH]c4ccccc34)CS2)c1,5.95% (inactive)
17,CC1(C)CC(=O)C(N=Nc2ccc(S(=O)(=O)N3CCCCCC3)cc2)=C(O)C1,-0.81% (inactive)
18,COc1ccc(NC(=O)/C(Cl)=C(/Cl)S(=O)Cc2ccc(C)cc2)cn1 (stereo not drawn),45.5% (active)
19,COc1cc(C(=O)Nc2cc(C(F)(F)F)ccc2N2CCOCC2)ccc1O,-3.94% (inactive)
20,NS(=O)(=O)c1ccc(CCNC(=S)Nc2ccc(S(N)(=O)=O)cc2)cc1,1.53% (inactive)
21,COC(=O)c1ccccc1OCC(=O)N1CCN(c2ccc(Cl)cc2)CC1,-19.3% (inactive)
22,Cc1ccc(NC(=O)CCC(=O)N/N=C/c2ccco2)c(C)c1,0.43% (inactive)
23,COc1cc(/C=N\NC(=O)c2nonc2N)c(OC)cc1Br,5.5% (inactive)
24,CC(=O)Nc1ccc(S(=O)(=O)NC2(C(F)(F)F)C(=O)Nc3c2c(=O)[nH]c(=O)n3Cc2ccccc2)cc1 (stereo not drawn),2.33% (inactive)
